Measured values as given in ChEMBL document CHEMBL1817588, “Design and synthesis of 1,3-biarylsulfanyl derivatives as new anti-breast cancer agents” (Bioorg Med Chem, 2011).
The source made the active and inactive calls. The calls are words filed in the database; no cut-off is given here.

How the values were obtained:
MCF7 [1] = experiment: Antiproliferative activity against human MCF7 cells expressing estrogen receptor after 48 hrs by MTT assay; type: functional, cell-based; conditions: MCF7, 48 h
How it was run: (§1)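 Cells seeded at 1×10^4/well in DMEM with 10% FBS for 24 h at 37 °C, then exposed to compounds for 48 h. MTT (5 mg/mL) added for 4 h. Formazan dissolved in DMSO and absorbance read at 540 nm. Routine culture used DMEM with 10% FBS, 5% CO2, reduced to 2% FBS for growth inhibition.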

MDA-MB-231 [2] = experiment: Antiproliferative activity against estrogen receptor-deficient human MDA-MB-231 cells […] after 48 hrs by MTT assay; type: functional, cell-based; conditions: MDA-MB-231, 48 h; how it was run: as §1
Ishikawa [3] = experiment: Antiproliferative activity against human Ishikawa cells expressing estrogen receptor at 50 uM after 48 hrs by MTT assay; type: functional, cell-based
HEK293 [4] = experiment: Antiproliferative activity against human HEK293 cells after 48 hrs by MTT assay; type: cell-based; conditions: HEK293, 48 h; how it was run: as §1
Rattus norvegicus [5] = experiment: Estrogenic activity in Sprague-Dawley rat assessed as increase in uterine weight administered as po daily once for 3 days relative to control; type: functional; parameters: concentration or dose not given beside the values
How it was run: (§2)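 Immature female Sprague-Dawley rats given oral dosing once daily for 3 days on days 28–30 of age. Antiestrogenic arm co-dosed ethynylestradiol 0.02 mg/kg in 10% ethanol-water. Autopsy 24 h after last dose (day 31). Uterus excised, blotted and weighed, with vaginal opening and cornification also scored. Inhibition computed as (E − T)×100/E versus ethynylestradiol alone. Estrogenic gain expressed as percent increase over vehicle control.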

Rattus norvegicus [6] = species on record: Rattus norvegicus; experiment: Displacement of [3H]-estradiol from estrogen receptor in rat uteri after 18 hrs by scintillation counting relative to 17beta-estradiol
How it was run: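 Cytosol from uteri of immature 20–21-day-old rats, in TEA buffer pH 7.4 (10 mM Tris, 1.5 mM EDTA, 0.02% azide). Incubated in triplicate with fixed 3H-estradiol ± competitor (DMF ≤5% final) for 18 h at 4 °C. Free ligand removed with dextran-coated charcoal (15 min, 800g 10 min), then supernatant counted. RBA taken at 50% inhibition from the bound-versus-log concentration plot.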

Bone [7] = experiment: Antiosteoporotic activity in Sprague-Dawley rat [45Ca] pre-labeled bone assessed as inhibition of PTH-induced bone resorption after 96 hrs
Bone [8] = experiment: Antiosteoporotic activity in Sprague-Dawley rat [45Ca] pre-labeled bone assessed as inhibition of PTH-induced bone resorption after 96 hrs relative to control
Ishikawa [9] = experiment: Antiproliferative activity against human Ishikawa cells expressing estrogen receptor after 48 hrs by MTT assay; type: functional, cell-based; how it was run: as §1
Rattus norvegicus [10] = experiment: Antiestrogenic activity in Sprague-Dawley rat assessed as inhibition of uterine weight gain administered as po daily once for 3 days relative to 17alpha-ethynylestradiol; type: functional; how it was run: as §2
Rattus norvegicus [11] = experiment: Antiimplantation activity in Sprague-Dawley albino rat at 20 mg/kg, po after 10 days; type: functional
How it was run: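 Sperm-positive adult Sprague-Dawley females (180–220 g) mated with proven-fertile males. Compounds given orally as a gum acacia suspension on days 1–5 post-coitum, 5–7 animals per group. Vehicle-only group served as control.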

HEK293 [12] = experiment: Antiproliferative activity against human HEK293 cells at 50 uM after 48 hrs by MTT assay; type: cell-based; conditions: hek293, 48 h
MCF7 [13] = experiment: Antiproliferative activity against human MCF7 cells expressing estrogen receptor at 50 uM after 48 hrs by MTT assay; type: functional, cell-based
MDA-MB-231 [14] = experiment: Antiproliferative activity against estrogen receptor-deficient human MDA-MB-231 cells […] at 50 uM after 48 hrs by MTT assay; type: functional, cell-based
Bone marrow cell [15] = experiment: Osteoclastogenesis activity in BALB/c mouse bone marrow cells assessed as inhibition of RANK-induced RANK gene expression at 1 uM after 7 days by RT-PCR analysis; type: functional, cell-based
How it was run: (§3)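 Bone marrow from long bones of 4–6-week-old Balb/c mice, plated overnight in α-MEM with 10% FBS and M-CSF. Nonadherent cells then cultured with RANKL 50 ng/ml and M-CSF 10 ng/ml plus test agent 1 µM, medium changed every 2 d for 7 d. TRAP and RANK mRNA measured by qPCR after Trizol RNA extraction, expressed as fold change over vehicle.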

Bone marrow cell [16] = experiment: Osteoclastogenesis activity in BALB/c mouse bone marrow cells assessed as inhibition of MCSF-induced RANK gene expression at 1 uM after 7 days by RT-PCR analysis; type: functional, cell-based; how it was run: as §3
Bone marrow cell [17] = experiment: Osteoclastogenesis activity in BALB/c mouse bone marrow cells assessed as inhibition of MCSF-induced TRAP gene expression at 1 uM after 7 days by RT-PCR analysis; type: functional, cell-based; how it was run: as §3
Bone marrow cell [18] = experiment: Osteoclastogenesis activity in BALB/c mouse bone marrow cells assessed as inhibition of RANK-induced TRAP gene expression at 1 uM after 7 days by RT-PCR analysis; type: functional, cell-based; how it was run: as §3

Row | SMILES | IC50 (MCF7 [1]) [µM] | IC50 (MDA-MB-231 [2]) [µM] | Activity (Ishikawa [3]) | IC50 (HEK293 [4]) [µM] | Activity (Rattus norvegicus [5]) [%] | RBA (Rattus norvegicus [6]) [%] | T/C (Bone [7]) | inhibition (INH) (Bone [8]) [%] | IC50 (Ishikawa [9]) [µM] | inhibition (INH) (Rattus norvegicus [10]) [%] | Activity (Rattus norvegicus [11]) | Activity (HEK293 [12]) | Activity (MCF7 [13]) | Activity (MDA-MB-231 [14]) | inhibition (Bone marrow cell [15]) | inhibition (Bone marrow cell [16]) | inhibition (Bone marrow cell [17]) | inhibition (Bone marrow cell [18])
1 | O=C(CC(Sc1ccccc1)c1ccc(O)cc1)c1ccccc1 (configuration not stated) | 19 | 33 | inactive | 31.4 | – | – | – | – | – | – | – | – | – | – | – | – | – | –
2 | O=C(CC(Sc1ccc(O)cc1)c1ccc(O)cc1)c1ccc(OCCN2CCCC2)cc1 (configuration not stated) | 25 | > 50 | – | 28.7 | 111 | 5.15 | 0.934 | 6.6 | 17.3 | 24 | inactive | – | – | – | – | – | – | –
3 | Cc1ccc(SC(CC(=O)c2ccc(OCCN(C)C)cc2)c2ccccc2)cc1 (configuration not stated) | > 50 | 28 | inactive | – | 76 | 0.245 | 0.845 | 15.5 | – | 8 | inactive | Non-toxic | – | – | – | – | – | –
4 | Cc1ccc(SC(CC(=O)c2ccccc2)c2ccccc2)cc1 (configuration not stated) | – | – | inactive | – | – | – | – | – | – | – | – | – | inactive | inactive | – | – | – | –
5 | COc1ccc(C(=O)CC(Sc2ccc(C)cc2)c2ccc(OC)cc2)cc1 (configuration not stated) | 18 | 28 | inactive | – | – | – | – | – | – | – | – | Non-toxic | – | – | – | – | – | –
6 | O=C(CC(Sc1ccc(O)cc1)c1cccc(O)c1)c1ccc(OCCN2CCCCC2)cc1 (configuration not stated) | 12.2 | 19 | – | 65.8 | 79 | 4.47 | 0.812 | 18.8 | 17 | 31 | 100% | – | – | – | – | – | – | –
7 | CCSC(CC(=O)c1ccc(OCCN2CCCCC2)cc1)c1ccccc1 (configuration not stated) | 32.8 | 40.2 | – | – | 134 | 0.175 | 0.947 | 5.5 | 28.5 | 7 | inactive | Non-toxic | – | – | – | – | – | –
8 | CCSC(CC(=O)c1ccc(OCCN2CCCC2)cc1)c1ccccc1 (configuration not stated) | 27 | > 50 | – | 29.2 | 152 | 0.191 | 0.963 | 3.7 | > 50 | 9 | 100% | – | – | – | – | – | – | –
9 | COc1ccc(C(=O)CC(Sc2ccccc2)c2ccc(OC)cc2)cc1 (configuration not stated) | 17 | 31 | – | 38.2 | 187 | 2.21 | 0.61 | 39 | 16 | 16 | inactive | – | – | – | Active | Active | Active | Active
10 | O=C(CC(Sc1ccc(O)cc1)c1ccccc1)c1ccc(OCCN2CCCC2)cc1 (configuration not stated) | 28.6 | 27 | – | 27.5 | 101 | 0.67 | 0.902 | 9.8 | 16 | 18 | 60% | – | – | – | – | – | – | –
11 | CN(C)CCOc1ccc(C(=O)CC(Sc2ccccc2)c2ccccc2)cc1 (configuration not stated) | > 50 | 27 | – | – | 174 | 0.157 | 0.863 | 13.7 | 20 | 12 | inactive | Non-toxic | – | – | – | – | – | –
12 | CCSC(CC(=O)c1ccc(OCCN(C)C)cc1)c1ccccc1 (configuration not stated) | 27 | 38 | inactive | 32.8 | 212 | 0.246 | 0.944 | 5.6 | – | 4 | inactive | – | – | – | – | – | – | –
13 | O=C(CC(Sc1ccc(Cl)cc1)c1ccccc1)c1ccccc1 (configuration not stated) | – | – | inactive | – | – | – | – | – | – | – | – | – | inactive | inactive | – | – | – | –
14 | COc1ccc(C(CC(=O)c2ccccc2)Sc2ccccc2)cc1 (configuration not stated) | 21 | 34 | – | – | 192 | 2.67 | 0.784 | 21.6 | 26 | 18 | inactive | – | – | – | Active | Active | Active | Active
15 | CCSC(CC(=O)c1ccccc1)c1ccc(O)cc1 (configuration not stated) | – | – | inactive | – | – | – | – | – | – | – | – | – | inactive | inactive | – | – | – | –
16 | O=C(CC(Sc1ccccc1)c1ccccc1)c1ccccc1 (configuration not stated) | 24 | 57 | – | – | 185 | 1.25 | 0.562 | 43.8 | 20 | 16 | inactive | – | – | – | Active | Active | Active | Active
17 | O=C(CC(Sc1ccc(O)cc1)c1ccccc1)c1ccc(OCCN2CCCCC2)cc1 (configuration not stated) | 9.6 | 16.5 | – | 75.2 | 58 | 5.27 | 0.787 | 21.3 | 16.2 | 34 | 100% | – | – | – | – | – | – | –
